Source: ChEMBL document CHEMBL4190262, “Tuning of β-glucosidase and α-galactosidase inhibition by generation and in situ screening of a library of pyrrolidine-triazole hybrid molecules” (Eur J Med Chem, 2017)

How the values were obtained:
[1] = biological target: Alpha-galactosidase (Coffea arabica) (UniProt Q42656); test: Inhibition of coffee beans alpha-galactosidase at 1 mM using p-nitrophenyl glycopyranoside preincubated for 5 mins followed by substrate addition measured after 20 mins by visible absorption spectroscopic method relative to control
Method in brief: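 Test compound at 1 mM in well. Mix: 0.01–0.5 units/mL enzyme plus 10 mM p-nitrophenyl glycopyranoside (aqueous solution), buffered to the enzyme's optimal pH. Enzyme and inhibitor preincubated 5 min at rt. Substrate then added and incubated 20 min at 37 °C. Stopped with sodium borate (pH 9.8). p-Nitrophenolate read at 405 nm. Duplicates averaged.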

[2] = Inhibition of almond beta-glucosidase using p-nitrophenyl glycopyranoside preincubated for 5 mins followed by substrate addition measured after 20 mins by visible absorption spectroscopic method; design: species or system Prunus dulcis
Method in brief: (§1)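 IC50 determined only for compounds giving ≥80% inhibition at 1 mM, read from plots of % inhibition versus inhibitor concentration. p-Nitrophenyl glycopyranoside substrate (10 mM solution) at the enzyme's optimal pH, with 0.01–0.5 units/mL enzyme. 5 min rt preincubation with enzyme, then 20 min at 37 °C. Borate stop (pH 9.8), absorbance at 405 nm. Duplicates averaged.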

Prunus dulcis = test: Inhibition of almond beta-glucosidase at 10 uM using p-nitrophenyl glycopyranoside preincubated for 5 mins followed by substrate addition measured after 20 mins by visible absorption spectroscopic method relative to control
Method in brief: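 Crude click-reaction products screened in situ. Azide (final 15 mM) was reacted with each alkyne using sodium ascorbate/CuSO4 in tBuOH–H2O for 24 h at rt, then diluted with water. Tested at 10 μM per well, assuming quantitative conversion, against almond β-glucosidase at pH 5, 37 °C. p-Nitrophenyl glycoside read-out at 405 nm.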

[3] = biological target: T1, Alpha-galactosidase A (Homo sapiens) (UniProt P06280); test: Inhibition of human lysosomal alpha-galactosidase A at 1 mM using 4-methylumbelliferyl-alpha-D-galactopyranoside as substrate preincubated for 45 mins followed by substrate addition measured after 30 mins by fluorescence spectroscopic method relative to control
T1 sequence (whole entry): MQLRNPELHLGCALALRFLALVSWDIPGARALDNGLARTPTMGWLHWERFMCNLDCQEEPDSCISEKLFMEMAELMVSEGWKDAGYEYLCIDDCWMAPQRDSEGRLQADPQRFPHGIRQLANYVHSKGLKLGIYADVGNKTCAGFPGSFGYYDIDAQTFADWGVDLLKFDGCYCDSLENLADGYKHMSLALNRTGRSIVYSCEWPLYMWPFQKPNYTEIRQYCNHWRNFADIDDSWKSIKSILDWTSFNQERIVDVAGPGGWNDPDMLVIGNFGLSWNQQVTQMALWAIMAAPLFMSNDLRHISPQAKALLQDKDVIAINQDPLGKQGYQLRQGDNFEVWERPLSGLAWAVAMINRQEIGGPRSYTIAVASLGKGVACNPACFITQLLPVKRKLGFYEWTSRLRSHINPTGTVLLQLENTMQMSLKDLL
Method in brief: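 Enzyme in 100 mM McIlvaine buffer pH 5.2 with 0.25% sodium taurocholate and 0.1% Triton X-100, with inhibitor. Preincubated at 0 °C for 45 min, then started with 3 mM 4-methylumbelliferyl glycoside substrate solution and incubated 30 min at 37 °C. Stopped with 400 mM glycine-NaOH pH 10.6. 4-Methylumbelliferone fluorescence read at ex 362/em 450 nm.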

Alpha-galactosidase = Alpha-galactosidase (Coffea arabica, UniProt Q42656); test: Inhibition of coffee beans alpha-galactosidase using p-nitrophenyl glycopyranoside preincubated for 5 mins followed by substrate addition measured after 20 mins by visible absorption spectroscopic method; method in brief: as §1
[4] = biological target: Alpha-galactosidase (Coffea arabica) (UniProt Q42656); test: Inhibition of coffee beans alpha-galactosidase at 50 uM using p-nitrophenyl glycopyranoside preincubated for 5 mins followed by substrate addition measured after 20 mins by visible absorption spectroscopic method relative to control
Method in brief: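 Crude triazoles from in situ CuAAC (ascorbate/CuSO4, 24 h rt, water-diluted) were screened at 50 μM per well, assuming full conversion. Enzyme was coffee bean α-galactosidase at pH 6, 37 °C, with p-nitrophenyl glycoside substrate and 405 nm read-out. Blanks of CuSO4, ascorbate and each alkyne were run.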

[5] = Inhibition of bovine liver beta-glucosidase using p-nitrophenyl glycopyranoside preincubated for 5 mins followed by substrate addition measured after 20 mins by visible absorption spectroscopic method; design: species or system Bos taurus; method in brief: as §1
[6] = Selectivity ratio of IC50 for human lysosomal alpha-galactosidase A to IC50 for coffee beans alpha-galactosidase

Chain of Alpha-galactosidase (Coffea arabica) (Q42656 16-378 limits assumed): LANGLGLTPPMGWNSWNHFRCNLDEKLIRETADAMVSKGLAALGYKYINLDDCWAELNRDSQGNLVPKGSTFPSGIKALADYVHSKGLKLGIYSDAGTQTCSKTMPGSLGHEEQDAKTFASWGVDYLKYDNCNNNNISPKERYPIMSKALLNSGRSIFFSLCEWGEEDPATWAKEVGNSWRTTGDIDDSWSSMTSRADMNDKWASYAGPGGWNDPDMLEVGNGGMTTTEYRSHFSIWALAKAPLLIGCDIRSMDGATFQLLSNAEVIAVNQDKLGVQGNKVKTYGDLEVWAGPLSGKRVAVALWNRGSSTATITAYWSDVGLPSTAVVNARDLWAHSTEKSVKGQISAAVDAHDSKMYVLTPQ
Chain of Alpha-galactosidase (Q42656 whole entry): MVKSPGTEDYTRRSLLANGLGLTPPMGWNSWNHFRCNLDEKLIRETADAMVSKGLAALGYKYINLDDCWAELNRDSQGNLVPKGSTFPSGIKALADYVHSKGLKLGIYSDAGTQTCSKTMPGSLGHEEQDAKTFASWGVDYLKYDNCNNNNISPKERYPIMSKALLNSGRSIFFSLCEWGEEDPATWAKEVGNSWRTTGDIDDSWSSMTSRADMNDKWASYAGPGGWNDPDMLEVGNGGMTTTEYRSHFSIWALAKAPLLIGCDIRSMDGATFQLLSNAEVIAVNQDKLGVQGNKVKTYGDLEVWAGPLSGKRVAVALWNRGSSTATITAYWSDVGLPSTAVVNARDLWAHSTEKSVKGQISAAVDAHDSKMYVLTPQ

Row | SMILES | inhibition [1] | IC50 [2] | inhibition (Prunus dulcis) | inhibition [3] | IC50 (Alpha-galactosidase) | inhibition [4] | IC50 [5] | Ratio IC50 [6]
1 | O[C@@H]1[C@H](O)CN[C@H]1Cn1cc(-c2ccccc2)nn1 | < 50% | 8 µM | 72% | < 50% |  |  |  | 
2 | O[C@@H]1[C@H](O)CN[C@@H]1Cn1cc(-c2ccccc2)nn1 |  |  |  |  | 14 µM | 62% | 240 µM | 10
